Measurements from ChEMBL document CHEMBL4325889, “Natural products hybrids: 3,5,4'-Trimethoxystilbene-5,6,7-trimethoxyflavone chimeric analogs as potential cytotoxic agents against diverse human cancer cells” (Eur J Med Chem, 2019).

Legend:
Format in all cases: functional
HL-60(TB) = test: Growth inhibition of human HL-60(TB) cells at 10 uM after 48 hrs by SRB assay relative to control; conditions: HL-60, 48 h, read-out: GI
Method in brief: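 Run at NCI under its standard single-dose protocol against a leukemia cell panel. Cells were exposed to 10 µM; growth was read by sulforhodamine B staining of cellular protein and expressed as % growth inhibition versus untreated control. Values above 100% mean the cell population fell below the starting count (cytocidal). Each value is the average of duplicates.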

K562 = test: Growth inhibition of human K562 cells at 10 uM after 48 hrs by SRB assay relative to control; conditions: K562, 48 h, read-out: GI
Method in brief: (§1)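 Screened at the National Cancer Institute by the standard NCI protocol using the sulforhodamine B assay, which measures cellular protein. Single dose of 10 µM. Result is percent growth inhibition; values above 100% mean cell number fell below the initial population. Values are the average of duplicates.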

MOLT-4 = test: Growth inhibition of human MOLT4 cells at 10 uM after 48 hrs by SRB assay relative to control; conditions: MOLT-4, 48 h, read-out: GI; method in brief: as §1
SR = test: Growth inhibition of human SR cells at 10 uM after 48 hrs by SRB assay relative to control; conditions: read-out: GI
Method in brief: (§2)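 NCI screen against its human cancer cell line panel by the standard NCI protocol, SRB protein stain. Single dose of 10 μM. Percent growth inhibition versus control; values above 100% mean the cell population fell below the starting number. Each value is the mean of duplicates.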

A549 = test: Growth inhibition of human A549 cells at 10 uM after 48 hrs by SRB assay relative to control; conditions: A549, 48 h, read-out: GI; method in brief: as §1
HOP-62 = test: Growth inhibition of human HOP62 cells at 10 uM after 48 hrs by SRB assay relative to control; conditions: HOP-62, 48 h, read-out: GI; method in brief: as §1
HOP-92 = test: Growth inhibition of human HOP92 cells at 10 uM after 48 hrs by SRB assay relative to control; conditions: HOP-92, 48 h, read-out: GI; method in brief: as §1
NCI-H522 = test: Growth inhibition of human NCI-H522 cells at 10 uM after 48 hrs by SRB assay relative to control; conditions: NCI-H522, 48 h, read-out: GI; method in brief: as §1
COLO 205 = test: Growth inhibition of human COLO205 cells at 10 uM after 48 hrs by SRB assay relative to control; conditions: COLO 205, 48 h, read-out: GI; method in brief: as §1
HCC 2998 = test: Growth inhibition of human HCC2998 cells at 10 uM after 48 hrs by SRB assay relative to control; conditions: HCC 2998, 48 h, read-out: GI; method in brief: as §1
HCT-116 = test: Growth inhibition of human HCT116 cells at 10 uM after 48 hrs by SRB assay relative to control; conditions: HCT-116, 48 h, read-out: GI; method in brief: as §1
HT-29 = test: Growth inhibition of human HT-29 cells at 10 uM after 48 hrs by SRB assay relative to control; conditions: HT-29, 48 h, read-out: GI; method in brief: as §1
SW-620 = test: Growth inhibition of human SW620 cells at 10 uM after 48 hrs by SRB assay relative to control; conditions: SW-620, 48 h, read-out: GI; method in brief: as §2
SF-539 = test: Growth inhibition of human SF539 cells at 10 uM after 48 hrs by SRB assay relative to control; conditions: SF-539, 48 h, read-out: GI; method in brief: as §1
SNB-19 = test: Growth inhibition of human SNB19 cells at 10 uM after 48 hrs by SRB assay relative to control; conditions: SNB-19, 48 h, read-out: GI; method in brief: as §2
SNB-75 = test: Growth inhibition of human SNB75 cells at 10 uM after 48 hrs by SRB assay relative to control; conditions: SNB-75, 48 h, read-out: GI; method in brief: as §2
U-251 = test: Growth inhibition of human U251 cells at 10 uM after 48 hrs by SRB assay relative to control; conditions: U-251, 48 h, read-out: GI; method in brief: as §2
Malme-3M = test: Growth inhibition of human MALME-3M cells at 10 uM after 48 hrs by SRB assay relative to control; conditions: read-out: GI; method in brief: as §1
MDA-MB-435 = test: Growth inhibition of human MDA-MB-435 cells at 10 uM after 48 hrs by SRB assay relative to control; conditions: MDA-MB-435, 48 h, read-out: GI; method in brief: as §1
SK-MEL-2 = test: Growth inhibition of human SK-MEL-2 cells at 10 uM after 48 hrs by SRB assay relative to control; conditions: SK-MEL-2, 48 h, read-out: GI; method in brief: as §1
SK-MEL-5 = test: Growth inhibition of human SK-MEL-5 cells at 10 uM after 48 hrs by SRB assay relative to control; conditions: SK-MEL-5, 48 h, read-out: GI; method in brief: as §1
UACC-62 = test: Growth inhibition of human UACC62 cells at 10 uM after 48 hrs by SRB assay relative to control; conditions: UACC-62, 48 h, read-out: GI; method in brief: as §2
OVCAR-3 = test: Growth inhibition of human OVCAR3 cells at 10 uM after 48 hrs by SRB assay relative to control; conditions: OVCAR-3, 48 h, read-out: GI; method in brief: as §1
OVCAR-4 = test: Growth inhibition of human OVCAR4 cells at 10 uM after 48 hrs by SRB assay relative to control; conditions: OVCAR-4, 48 h, read-out: GI; method in brief: as §1
NCI/ADR-RES = test: Growth inhibition of human NCI/ADR-RES cells at 10 uM after 48 hrs by SRB assay relative to control; conditions: read-out: GI; method in brief: as §1
786-0 = test: Growth inhibition of human 786-0 cells at 10 uM after 48 hrs by SRB assay relative to control; conditions: 786-0, 48 h, read-out: GI; method in brief: as §1
SN12C = test: Growth inhibition of human SN12C cells at 10 uM after 48 hrs by SRB assay relative to control; conditions: read-out: GI; method in brief: as §1
TK-10 = test: Growth inhibition of human TK10 cells at 10 uM after 48 hrs by SRB assay relative to control; conditions: TK-10, 48 h, read-out: GI; method in brief: as §2
UO-31 = test: Growth inhibition of human UO31 cells at 10 uM after 48 hrs by SRB assay relative to control; conditions: UO-31, 48 h, read-out: GI; method in brief: as §2
PC-3 = test: Growth inhibition of human PC3 cells at 10 uM after 48 hrs by SRB assay relative to control; conditions: PC-3, 48 h, read-out: GI; method in brief: as §1
Hs-578T = test: Growth inhibition of human Hs 578T cells at 10 uM after 48 hrs by SRB assay relative to control; conditions: read-out: GI; method in brief: as §1
BT-549 = test: Growth inhibition of human BT549 cells at 10 uM after 48 hrs by SRB assay relative to control; conditions: BT-549, 48 h, read-out: GI; method in brief: as §1
MDA-MB-468 = test: Growth inhibition of human MDA-MB-468 cells at 10 uM after 48 hrs by SRB assay relative to control; conditions: MDA-MB-468, 48 h, read-out: GI; method in brief: as §1

SMILES | inhibition of growth at 10 µM (HL-60(TB)) | inhibition of growth at 10 µM (K562) | inhibition of growth at 10 µM (MOLT-4) | inhibition of growth at 10 µM (SR) | inhibition of growth at 10 µM (A549) | inhibition of growth at 10 µM (HOP-62) | inhibition of growth at 10 µM (HOP-92) | inhibition of growth at 10 µM (NCI-H522) | inhibition of growth at 10 µM (COLO 205) | inhibition of growth at 10 µM (HCC 2998) | inhibition of growth at 10 µM (HCT-116) | inhibition of growth at 10 µM (HT-29) | inhibition of growth at 10 µM (SW-620) | inhibition of growth at 10 µM (SF-539) | inhibition of growth at 10 µM (SNB-19) | inhibition of growth at 10 µM (SNB-75) | inhibition of growth at 10 µM (U-251) | inhibition of growth at 10 µM (Malme-3M) | inhibition of growth at 10 µM (MDA-MB-435) | inhibition of growth at 10 µM (SK-MEL-2) | also measured
COc1ccccc1NC(=O)c1cccc(-c2cc(=O)c3c(O)c(OC)c(OC)cc3o2)c1 | 9.41% | 22.1% | 27.9% | 21.5% | 18.5% | 0.21% | 15.8% | 26.6% | -7.01% | -2.45% | 14.5% | 10.8% | -0.74% | 6.01% | 6.18% | 13% | -0.16% | 5.55% | 2.77% | 14.1% | inhibition of growth at 10 µM (SK-MEL-5): 3.77%; inhibition of growth at 10 µM (UACC-62): 26.5%; inhibition of growth at 10 µM (OVCAR-3): -0.89%; inhibition of growth at 10 µM (OVCAR-4): 3.74%; inhibition of growth at 10 µM (NCI/ADR-RES): 19.8%; inhibition of growth at 10 µM (786-0): 9.66%; inhibition of growth at 10 µM (SN12C): 5.99%; inhibition of growth at 10 µM (TK-10): 14.1%; inhibition of growth at 10 µM (UO-31): 30%; inhibition of growth at 10 µM (PC-3): 25.1%; inhibition of growth at 10 µM (Hs-578T): 3.9%; inhibition of growth at 10 µM (BT-549): 10.8%; inhibition of growth at 10 µM (MDA-MB-468): 9.38%
COc1cc2oc(-c3cccc(NC(=O)c4ccc5c(c4)OCO5)c3)cc(=O)c2c(O)c1OC | 14% | 15% | 15.8% | 19% | 13.5% | 47.9% | 38.5% | 41.5% | 2.46% | 9.76% | 21% | 15.6% | -1.42% | 77.4% | 33.8% | 47.6% | 27.1% | 7.67% | 5.39% | 6.66% | inhibition of growth at 10 µM (SK-MEL-5): 25.9%; inhibition of growth at 10 µM (UACC-62): 41.4%; inhibition of growth at 10 µM (OVCAR-3): -4.7%; inhibition of growth at 10 µM (OVCAR-4): 25.8%; inhibition of growth at 10 µM (NCI/ADR-RES): 14.8%; inhibition of growth at 10 µM (786-0): 29.9%; inhibition of growth at 10 µM (SN12C): 9.48%; inhibition of growth at 10 µM (TK-10): 15.3%; inhibition of growth at 10 µM (UO-31): 15.8%; inhibition of growth at 10 µM (PC-3): 22.6%; inhibition of growth at 10 µM (Hs-578T): 26.1%; inhibition of growth at 10 µM (BT-549): 24.5%; inhibition of growth at 10 µM (MDA-MB-468): 17.6%
